Compounds with a hit are over-represented: about 2.5% of the library has one in this group of screens.
NR2E3 ag-1 – NR2E3 (human) agonism | Q9Y5X4 | GST-NR2E3/biotin-RetCOR TR-FRET, 1536-well | inhibition of corepressor binding, % at 4.78 µM | actives 0.12% (n = 320,000);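 active means percent inhibition above the cutoff of mean plus 3 SD of all tested compounds, set per screening campaign, cut at about 20% in these data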;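 further: 0% = DMSO wells and 100% = biotin wells as full block of FRET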
Target sequence (Q9Y5X4 whole entry, looked up): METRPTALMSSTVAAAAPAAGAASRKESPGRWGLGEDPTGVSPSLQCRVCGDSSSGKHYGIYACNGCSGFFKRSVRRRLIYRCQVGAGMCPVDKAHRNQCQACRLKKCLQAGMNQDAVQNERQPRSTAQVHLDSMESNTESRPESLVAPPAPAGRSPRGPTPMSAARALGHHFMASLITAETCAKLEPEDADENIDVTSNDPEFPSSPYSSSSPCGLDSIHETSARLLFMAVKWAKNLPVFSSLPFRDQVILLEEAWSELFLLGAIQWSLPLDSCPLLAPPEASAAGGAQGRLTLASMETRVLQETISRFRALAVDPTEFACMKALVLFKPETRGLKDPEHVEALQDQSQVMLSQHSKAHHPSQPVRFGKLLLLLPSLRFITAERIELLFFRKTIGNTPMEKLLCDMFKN
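System: GST-NR2E3 and biotin-RetCOR proteins; probe or stimulus: 7 nM biotin-RetCOR; doses: compound at 4.8 µM, single dose; schedule: Compound–protein incubation for 5 h at 4 °C; detection: time-resolved FRET; read-out: percent inhibition; controls: biotin wells as high control, 0.6% DMSO wells as low control; format: 1536-well plates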
ADAM10 inh – inhibits human ADAM10; inhibition, % at 7 µM; actives 0.62% (n = 370,000); recombinant ADAM10, EDANS/DABCYL FRET peptide cleavage, 3 h; AID 720582; O14672;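 active means inhibition above a per-campaign cutoff equal to the mean of compounds falling between control-based bounds plus 3 SD, cut at about 20% in these data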;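 further: 0% = DMSO wells while the 100% control is not disclosed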
ADAM17 inh – inhibitors of human ADAM17 | inhibition, % at 6.95 µM | P78536 | AID 720648 | actives 0.83% (n = 370,000) | recombinant ADAM17, EDANS/DABCYL FRET peptide cleavage;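 active means inhibition above the mean of compounds lying between control limits plus 3 SD, set per campaign, cut at about 8.5% in these data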;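 further: 0% = DMSO-only wells as the low control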
NR2E3 ag-2 – human photoreceptor-specific nuclear receptor agonism; actives 0.35% (n = 360,000); Q9Y5X4; CHO-S Gal4-NCOR/VP16-NR2E3 two-hybrid, luciferase; inhibition of corepressor binding, % at 3.98 µM; AID 602229;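 active means inhibition above the mean of all tested compounds plus 3 SD, cut at about 70% in these data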;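 further: 0% = DMSO with NR2E3 transfected cells and 100% = cells lacking NR2E3 construct; higher means lower luciferase signal from less NR2E3 corepressor binding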
JMJD2C inh – blocks human GASC-1 demethylase activity; actives 0.069% (n = 330,000); GST-JMJD2C(1-420) H3K9me3 demethylation, DELFIA europium; inhibition, % at 2.35 µM; Q9H3R0;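 active means more than half of a compound's replicate wells show inhibition beyond 50%, single wells judged on their own value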;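 further: signal counts dimethyl H3K9 product captured on neutravidin plate; 0% = median of DMSO wells and 100% = 0.3 times that DMSO median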
KLK7 zymogen act – proKLK7 (human) activation, primary screen. AID 652039. actives 0.9% (n = 370,000). activation, % at 7 µM. P49862. purified proKLK7, EDANS-DABCYL substrate fluorescence; 100% is mature enzyme control, 0% vehicle;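 active means activation above the mean of all tested compounds plus 3 SD, computed per campaign excluding outliers beyond control limits, cut at about 13% in these data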
Target sequence (P49862 whole entry, looked up): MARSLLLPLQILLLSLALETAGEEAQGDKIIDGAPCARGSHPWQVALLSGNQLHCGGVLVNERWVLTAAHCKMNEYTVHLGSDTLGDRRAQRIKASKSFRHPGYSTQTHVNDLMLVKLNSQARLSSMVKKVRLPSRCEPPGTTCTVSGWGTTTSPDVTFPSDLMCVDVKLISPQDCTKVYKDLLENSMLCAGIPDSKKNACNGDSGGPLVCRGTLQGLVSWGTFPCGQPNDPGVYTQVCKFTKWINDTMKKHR
NR2E3 ag confirm – NR2E3 agonism confirmed in two-hybrid assay; shares compounds with NR2E3 ag-2; actives 51% (n = 2,300); inhibition, % at 3.98 µM; CHO-S mammalian two-hybrid NR2E3-NCOR, luciferase luminescence; AID 624378;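 active means average inhibition above a cutoff equal to the mean inhibition of all tested compounds plus one SD, cut at about 70% in these data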;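 further: 0% = DMSO in NR2E3 cells and 100% = DMSO in cells lacking NR2E3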
GAL4-VP16 luc – reduces GAL4-VP16 reporter signal in NR2E3 counterscreen | shares compounds with NR2E3 ag-2 | CHO-S GAL4-VP16 luciferase reporter, luminescence | inhibition, % at 3.98 µM | actives 29% (n = 2,300) | AID 624379;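 active means mean inhibition above a cutoff equal to the average over all tested compounds plus one standard deviation, cut at about 70% in these data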;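 further: luciferase from a UAS reporter driven by GAL4-VP16 transactivation; 0% = DMSO with VP16-transfected cells and 100% = DMSO with cells lacking VP16; higher means less reporter light so more repression of VP16 activity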
* hit, by the source's call; nt = not tested or not shown.

SMILES	NR2E3 ag-1	ADAM10 inh	ADAM17 inh	NR2E3 ag-2	JMJD2C inh	KLK7 zymogen act	NR2E3 ag confirm	GAL4-VP16 luc
COc1ccc(N2CCN(c3ncnc4c3[nH]c3ccccc34)CC2)cc1	-1	-9	-3	77*	-8	1	95*	81*
COc1ccc(NC(=O)Cn2cc(C(C)=O)c3ccccc32)cc1	-1	-2	-1	49	-1	0	57	56
CN1CCCN(C(=O)CSc2nnc(-c3cccnc3)n2C2CCCCC2)CC1	nt	-7	-4	nt	nt	1	nt	nt
O=C(NCC1CCCCC1)c1ccc2nc([C@@H]3O[C@H](CO)[C@@H](O)[C@H]3O)[nH]c2c1	nt	0	-1	-4	nt	0	nt	nt
CC(C)CN1CCC1(C)C(=O)Nc1cccc(C#N)c1 (stereo unspecified)	nt	-6	-1	-24	nt	0	nt	nt
CCOc1ccc(-c2nc(CSCC(=O)NCc3ccco3)c(C)o2)cc1	-1	-9	-7	100*	-5	0	93*	95*
COC(=O)C1(C(=O)OC)C[C@H](c2ccc(OC)cc2)N(Cc2ccccc2OC)[C@@H]1c1cccs1	nt	5	2	nt	nt	1	nt	nt
C=C(C)C1CCC2(C(=O)O)CCC3(C)C(CCC4C5(C)C(C=O)C(O)C(C)(C)C5CCC43C)C12 (stereo unspecified)	0	-13	1	76*	-11	0	57	18
COC(=O)[C@]12C[C@H](CC(=O)NCc3cccc(C(F)(F)F)c3)C(=O)N(Cc3ccccc3)C1=C[C@H](C(C)C)O[C@@H]2C1CC1	nt	10	6	nt	nt	1	nt	nt
CC(O)(c1ccccc1)c1nc(-c2ccc(F)c(Cl)c2)cs1 (stereo unspecified)	nt	15	3	12	nt	0	nt	nt
CNS(=O)(=O)c1ccc(C(=O)NCC(=O)NCC2COc3ccccc3O2)cc1 (stereo unspecified)	3	-6	-1	-31	6	0	nt	nt
Cn1c(N)c(C(=O)COC(=O)CSc2cccc3cccc(Cl)c23)c(=O)n(C)c1=O	-3	-3	-5	-4	41	0	nt	nt
Cc1cc(C(=O)COc2cccnc2[N+](=O)[O-])c(C)n1-c1ccccc1F	-3	-4	-3	50	3	1	58	35
C=C1C(=O)C=C[C@]2(C)C[C@@H]3OC(=O)[C@](C)(O)[C@H]3C[C@@H]12	3	7	-5	63	7	0	36	6
CCOC(=O)Cc1c(C)nc2c(-c3cccc(Br)c3)c[nH]n2c1=O	-2	-259	-91	64	6	-16	47	38
O=c1cc(C(F)(F)F)nc(SCc2cccc3ccccc23)[nH]1	-1	11	7	100*	-1	0	98*	84*
C=CCN([C@H](C(=O)OC)C(C)C)S(=O)(=O)CCNCc1ccccc1	nt	-5	-3	7	nt	0	nt	nt
CC(C)Cn1c(N)c(/C=N/NC(=O)c2ccc(Cl)cc2)c(=O)n(C)c1=O	0	-3	-3	-16	2	-1	nt	nt
COc1ccc(Nc2cc(C)nc(NCc3ccccc3)n2)cc1	3	2	0	68	-2	0	86*	66
Cc1ccc(S(=O)(=O)Nc2cccc3ncccc23)s1	3	nt	nt	102*	6	nt	53	5
CSc1nn(-c2ccc(C(=O)OC(C(=O)NC(N)=O)C(C)C)cc2)c(=S)s1 (stereo unspecified)	1	-2	-1	-17	-18	0	nt	nt
CCc1nc2ccc(C(=O)NCCCn3ccnc3)cn2c1N(CC)CCOC	nt	-12	-5	-3	nt	0	nt	nt
O=C(c1ccc(-n2cnnn2)cc1)N(C1CCCCC1)C1CCCCC1	2	6	-1	-11	-5	0	nt	nt
NS(=O)(=O)c1ccc(CCNC(=O)c2ccc(NS(=O)(=O)c3ccc4[nH]c(=O)[nH]c4c3)cc2)cc1	-2	0	8	3	-4	0	nt	nt
O=C(Cc1ccc(-c2ccccc2)cc1)NNC(=S)NCc1ccco1	1	-1	-2	54	-1	0	89*	59
SMILES	NR2E3 ag-1	ADAM10 inh	ADAM17 inh	NR2E3 ag-2	JMJD2C inh	KLK7 zymogen act	NR2E3 ag confirm	GAL4-VP16 luc
Cc1sc2ncnc(NCC(O)c3ccccc3)c2c1C (stereo unspecified)	2	-10	-1	75*	-5	0	71*	51
CN(CCOc1ccc(Cl)cc1)C(=O)c1cccc(S(=O)(=O)N2CCN(c3ccc(F)cc3)CC2)c1	nt	nt	nt	96*	nt	nt	94*	82*
CC(=O)N1CCCc2cc(S(=O)(=O)N3CCCC(C(=O)N4CCN(c5cc(C)ccc5C)CC4)C3)ccc21 (stereo unspecified)	-4	17	9	98*	6	1	91*	79*
O=C(CCCN1C(=O)/C(=C/c2ccc(F)cc2)SC1=S)NC1CCS(=O)(=O)C1 (stereo unspecified)	2	-1	5	-6	16	0	nt	nt
CNC(=O)COC(=O)c1cc2c(C)nn(-c3ccc(F)cc3)c2s1	0	-23	-8	14	3	0	nt	nt
CCOc1ccc(-c2nc(CSCC(=O)NC3CC3)c(C)o2)cc1	2	nt	nt	109*	-33	nt	95*	95*
O=C(NNC(=O)c1cccc(S(=O)(=O)N2CCc3ccccc32)c1)c1ccccc1	nt	7	-1	53	13	0	80*	71*
COc1ccc(C(=O)Nc2ccc3c(c2)C(=O)c2ccccc2C3=O)cc1OC	0	-3	-1	-6	-1	0	nt	nt
CC[C@]12c3[nH]c4ccc(OC)cc4c3CCN1C(=O)C(CC(=O)NCCCOC)C[C@@H]2C(=O)N1CCN(C(=O)c2ccco2)CC1 (stereo partly specified)	nt	-9	-2	-3	nt	1	nt	nt
CSC(=S)N/N=C(\C)c1ccc(Br)cc1	-3	2	4	82*	8	0	-15	-18
OC[C@@H]1CN(Cc2ccc(-c3ccccc3)cc2)C[C@H](n2cnc3c(Nc4ccccc4)ncnc32)O1	nt	18	8	50	nt	-1	76*	51
COCCc1ccc(OC2(C)CCN(Cc3ccc(OC)c4ccccc34)C2)cc1 (stereo unspecified)	nt	0	-1	-18	nt	0	nt	nt
CCc1ccc(/C=C/C(=O)c2c(C)cc(C)[nH]c2=O)cc1	0	-8	1	33	1	0	nt	nt
Cc1ccc(N(C)S(=O)(=O)c2cccc(C(=O)N(C)Cc3cnn(-c4ccccc4)c3)c2)cc1	nt	9	5	9	nt	1	nt	nt
CC(C)c1cccc(-c2csc(C(C)(O)c3ccncc3)n2)c1 (stereo unspecified)	nt	7	0	85*	nt	0	93*	80*
CSc1nsc(SCC(=O)Nc2nc3ccc(C)cc3s2)n1	2	-7	-6	61	-7	-1	45	32
CCOC(CNc1c([N+](=O)[O-])c(=O)n(C)c(=O)n1C)OCC	-2	1	0	4	0	0	nt	nt
Cc1nn(C(C)C(=O)N2CCCC2)c(=O)c2nn(-c3ccccc3)c(C)c12 (stereo unspecified)	-4	-7	-4	23	0	0	nt	nt
